Hits are enriched below; roughly 2.1% of the tested compounds scored in any of these assays.
PDI turbidity = inhibitors of human PDI, primary screen, biochemical, turbidity, single point, plate reader; Protein disulfide-isomerase (Homo sapiens), P07237; PDI insulin aggregation turbidity, A650, 90 min; inhibition, % at 10 µM; 350,000 tested, 0.052% active; AID 588391, 2011;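 active = mean inhibition across replicates of 30% or more, whatever share of single replicates reach that level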
Target sequence (P07237 whole entry, looked up): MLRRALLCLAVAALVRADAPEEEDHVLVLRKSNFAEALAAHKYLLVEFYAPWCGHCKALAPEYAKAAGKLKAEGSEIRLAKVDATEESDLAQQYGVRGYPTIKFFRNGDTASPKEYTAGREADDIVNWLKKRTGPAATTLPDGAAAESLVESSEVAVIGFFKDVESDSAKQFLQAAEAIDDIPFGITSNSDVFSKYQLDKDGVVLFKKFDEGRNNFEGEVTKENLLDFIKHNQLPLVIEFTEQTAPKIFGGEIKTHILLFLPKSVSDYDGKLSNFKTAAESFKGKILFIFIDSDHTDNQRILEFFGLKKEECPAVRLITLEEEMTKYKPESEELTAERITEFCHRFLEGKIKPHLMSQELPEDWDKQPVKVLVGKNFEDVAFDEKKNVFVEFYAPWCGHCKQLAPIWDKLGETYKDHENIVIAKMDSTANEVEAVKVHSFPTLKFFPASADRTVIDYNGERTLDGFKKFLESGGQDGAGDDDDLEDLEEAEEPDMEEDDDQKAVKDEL
ERp5 inh = inhibitors of ERp5-driven insulin aggregation, primary screen, biochemical, turbidity, absorbance 650 nm, single point | 90 min | Protein disulfide-isomerase A6 (Homo sapiens), Q15084 | 350,000 tested, 0.05% active | inhibition, % at 9.99 µM;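 active = mean replicate inhibition above about 25%, with every replicate also reaching it, limit read from the data, passing the limit was not always enough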
MLL AF4-AF9 inh = inhibitors of AF4 peptide binding to AF9, primary screen, biochemical, AlphaScreen, biotin-AF4 peptide, FLAG-AF9, single point; inhibition, % at 10 µM; Protein AF-9 (Homo sapiens), P42568; 350,000 tested, 0.47% active; AID 651704, 2012;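 active = every replicate reaching a set inhibition limit, whatever the replicate mean, cut at about 25% in these data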
ARNT TACC3 PPI = disruptors of ARNT/TACC3 protein interaction, primary screen, biochemical, AlphaScreen, single concentration | AlphaScreen His-ARNT PAS-B/GST-TACC3 binding, luminescence; TACC3 fragment carries E629A point mutation | AID 623870, 2012 | 390,000 tested, 0.66% active | Transforming acidic coiled-coil-containing protein 3 (Homo sapiens), Q9Y6A5 | inhibition, % at 9.99 µM;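 active = mean inhibition of replicates at least 50% and at least half of replicates each reaching 50%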
FGF22 binding = binders of human FGF22 protein, primary screen, FGF22 synaptogenesis inhibitor project, biophysical, thermal shift, single point; 340,000 tested, 1.5% active; activity (Tm shift, normalised), % at 9.99 µM; recombinant FGF22 thermal shift, SYPRO orange fluorescence; percent of sucrose octasulfate shift, DMSO zero;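 active = mean Tm shift, scaled 0 neutral to 100 positive control, at about 1.3% or above, every replicate too, limit read from the data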
Target sequence (Q9HCT0 whole entry, looked up): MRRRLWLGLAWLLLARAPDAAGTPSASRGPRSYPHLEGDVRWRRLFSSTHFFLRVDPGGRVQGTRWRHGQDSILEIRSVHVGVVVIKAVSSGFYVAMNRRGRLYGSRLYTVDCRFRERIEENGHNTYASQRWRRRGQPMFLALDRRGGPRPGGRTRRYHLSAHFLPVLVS
FN deposit inh = inhibitors of fibronectin matrix deposition, primary screen, AH1F cells, Alexa488-fibronectin fluorescence, plate reader. AH1F fibroblasts, overnight. inhibition, % at 12.6 µM. 350,000 tested, 0.086% active. AID 743247, 2014;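 active = mean inhibition across replicates of 30% or more, regardless of how many single replicates reach that level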
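Material – AH1F fibroblast monolayer, labelled fibronectin deposition · Reagent – labelled fibronectin 24 nM · Timing – 1 h adhesion, overnight exposure · Measured by – fluorescence at 485 nm excitation, 525 nm emission · Read-out – inhibition of fibronectin deposition signal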
Large screens that a line does not name were inactive; ! = not confirmed by another sample.

CCOP(=O)(OCC)c1nc(-c2cccc3ccccc23)oc1N1CCOCC1	none (no result: ERp5 inh, MLL AF4-AF9 inh, FGF22 binding)
COCCNC(=O)C[C@@H]1C[C@H]2c3cc(NC(=O)NC4CCCC4)ccc3O[C@H]2[C@@H](CO)O1	ERp5 inh 82 (no result: PDI turbidity, FN deposit inh)
Cc1ccc(NC(=S)/N=C(\N)Nc2nc(C)c3cc(C)c(C)cc3n2)cc1C	ERp5 inh inconclusive, FGF22 binding 43.0
COc1cc2[nH]c(=S)nc(NCCc3ccc(S(N)(=O)=O)cc3)c2cc1OC	ARNT TACC3 PPI 70.4
CCCNC(=O)N1CC2(C1)CN(C(=O)CCC)[C@@H](CO)c1[nH]c3cc(OC)ccc3c12	none (no result: PDI turbidity, ERp5 inh, ARNT TACC3 PPI, FN deposit inh)
COc1c(-c2ccc(O)c(O)c2)oc2cc(O)cc(O)c2c1=O	none (no result: PDI turbidity, FN deposit inh)
Oc1ccc(COCc2ccccc2)c2cccnc12	MLL AF4-AF9 inh 66, ARNT TACC3 PPI 80 (no result: ERp5 inh, FGF22 binding)
O=C(NCC[C@@H]1CC[C@@H](NC(=O)C2CCOCC2)[C@@H](CO)O1)Nc1ccc(Cl)cc1	none (no result: PDI turbidity, ARNT TACC3 PPI, FN deposit inh)
CCOC(=O)C1CCN(S(=O)(=O)c2ccc(C(C)(C)C)cc2)CC1	FGF22 binding 43.2
O=C1C(N2CCOCC2)=C(n2nnc3ccccc32)C(=O)c2ccccc21	ARNT TACC3 PPI 45.5 (no result: ERp5 inh, MLL AF4-AF9 inh, FGF22 binding)
O=C(Cc1ccccc1)N1CCC(c2ccccc2)C1 (centres undefined)	none (no result: MLL AF4-AF9 inh)
CC1=C(C(=O)N(C)C)CC(CC(=O)NC2CC2)C(=O)N1Cc1ccccc1 (centres undefined)	none (no result: ARNT TACC3 PPI)
CC(C)c1ccc(S(=O)(=O)/N=C2\C=C(NS(=O)(=O)c3ccccc3)C(=O)c3ccccc32)cc1	ARNT TACC3 PPI 47
COc1ccc([C@H]2C[C@@H](O)[C@H](n3cc(COC(=O)c4ccccc4)nn3)CN2C(=O)c2cccs2)cc1	FGF22 binding 43.3 (no result: ARNT TACC3 PPI)
C[C@H](CO)N1C[C@H](C)[C@@H](CN(C)Cc2ccccc2F)Oc2ncc(/C=C/c3ccccc3)cc2C1=O	MLL AF4-AF9 inh 27.8 (no result: PDI turbidity, FN deposit inh)
NC(=O)NC(=O)CC1S/C(=N/N=C2/NC(=O)CS2)NC1=O (centres undefined)	ARNT TACC3 PPI 66.1
CCCN1C[C@@H](C)[C@@H](OC)CN(C)C(=O)c2ccc(NC(=O)Nc3c(C)noc3C)cc2OC[C@@H]1C	none (no result: PDI turbidity)
COc1cc(OC)nc(NC(=O)NS(=O)(=O)c2ccccc2Cl)n1	none
O=C(NC(C(=O)N/N=C/c1cc([N+](=O)[O-])ccc1O)c1n[nH]c(=O)c2ccccc12)c1ccccc1 (centres undefined)	ARNT TACC3 PPI 67.5
C[C@H](CO)N1C[C@H](C)[C@H](CN(C)Cc2ccccc2C(=O)O)Oc2ncc(C3=CCCC3)cc2C1=O	none (no result: PDI turbidity)
Cc1cccc(NC(=O)CCC(=O)N/N=C/c2ccc(O)cc2O)c1	ARNT TACC3 PPI 60
CC(=O)Nc1ccc(-c2ccnc3c2CC(C(=O)NCc2ccc(N4CCN(C)CC4)cc2)O3)cc1 (centres undefined)	none (no result: ARNT TACC3 PPI)
CCC(=O)N(c1ccc(C(=O)O)cc1)c1nc(-c2ccc(OC)cc2)c(C)s1	FGF22 binding 44 (no result: FN deposit inh)
C[C@@H]1CCCCO[C@@H](CN(C)S(=O)(=O)c2ccccc2)[C@@H](C)CN([C@H](C)CO)C(=O)c2cc(NS(=O)(=O)c3ccc(F)cc3)ccc2O1	FGF22 binding 1.3!
O=C(CN1CCCC1)N1c2ccccc2C=Cc2ccccc21	FGF22 binding 43
C#CCOCCOCCOCCNc1nc(N2CCN(C(=O)C([C@@H](C)O)n3cc([C@@H](N)CCCCN)nn3)CC2)nc(N2CCN(C(=O)[C@H](CO)n3cc([C@@H](N)C(C)C)nn3)CC2)n1 (some centres undefined)	MLL AF4-AF9 inh 54
NCC[C@@H]1CC[C@H](NC(=O)C2CCCC2)[C@H](CO)O1	none (no result: PDI turbidity, FN deposit inh)
CCOc1ccc(NC(=O)CSc2ccc(-c3ccccn3)nn2)cc1	ARNT TACC3 PPI 26.0 (no result: ERp5 inh, MLL AF4-AF9 inh, FGF22 binding)
Cc1cc(/C([O-])=C(/C(=S)Nc2ccc(F)cc2)[n+]2ccccc2)c(C)n1-c1ccc(F)cc1	ARNT TACC3 PPI 47.5 (no result: ERp5 inh, MLL AF4-AF9 inh, FGF22 binding, FN deposit inh)
Cc1ccc(CN2CCN(Cc3cccc(OCCO)c3)CC2CCO)o1 (centres undefined)	FGF22 binding 44
Cc1nc2[nH]c(=S)n(C)c(=O)c2nc1C	none
CC(C)C[C@@H]1CN(CCCC[C@H]2CNC(=O)C(=O)N2CCC2CCCCC2)C(=O)C(=O)N1Cc1ccccc1	none (no result: PDI turbidity, ARNT TACC3 PPI)
Cc1noc(C)c1NC(=O)Nc1ccc2c(c1)C(=O)N([C@@H](C)CO)C[C@H](C)[C@H](CN(C)CC1CCCCC1)OCCCC[C@H](C)O2	none (no result: PDI turbidity, FN deposit inh)
Cc1sc2nc(CN3CCCC3)nc(N3CCN(C(=O)c4ccco4)CC3)c2c1C	FGF22 binding 44
C[C@@H]1CN([C@@H](C)CO)C(=O)c2cccc(NC(=O)CCCCCC(=O)Nc3ccccc3N)c2O[C@@H]1CN(C)C(=O)Nc1cccc2ccccc12	none (no result: PDI turbidity, ARNT TACC3 PPI, FN deposit inh)
C=C(C)COc1ccc(-c2nc(N)ncc2-c2ccc(OC)c(OC)c2)c(O)c1	none
COc1ccc([C@H]2CC(=O)C=C(/C=C/c3ccccc3)C2)cc1OC	MLL AF4-AF9 inh 29
O=c1c(Oc2ccccc2F)coc2cc(OCc3cnn(-c4ccccc4)c3)ccc12	FGF22 binding 43
COc1ccccc1C1=NC(c2ccc(C)cc2)N=C1C (centres undefined)	FGF22 binding 44
CO[C@H]1CN(C)C(=O)c2ccc(NC(=O)C3CCOCC3)cc2OC[C@@H](C)N(Cc2cccnc2)C[C@H]1C	none (no result: PDI turbidity)
C#CCOCCOCCOCCNc1nc(N2CCN(C(=O)[C@H](CCCCN)n3cc([C@@H](N)CO)nn3)CC2)nc(N2CCN(C(=O)[C@H](CCCCN)n3cc([C@@H](N)CC(C)C)nn3)CC2)n1	MLL AF4-AF9 inh 29
COCC(=O)Nc1ccc2c(c1)C(=O)N(C)C[C@@H](OC)[C@H](C)CN(C(=O)C1CCCC1)[C@H](C)CO2	none (no result: PDI turbidity)
Clc1ccc(CSc2ccc(-c3ccccn3)nn2)cc1	none
CCOC(=O)N1CCN(C(=O)C2CCN(S(=O)(=O)c3cc(C)ccc3OC)CC2)CC1	none
C#CCOCCOCCOCCNc1nc(N2CCN(C(=O)[C@H](CCCN=C(N)N)n3cc(C(N)[C@@H](C)CC)nn3)CC2)nc(N2CCN(C(=O)[C@H](CC(N)=O)n3cc([C@@H](N)CC(N)=O)nn3)CC2)n1 (some centres undefined)	MLL AF4-AF9 inh 25
NC(=O)C1CCN(C(=O)CNC(=O)c2ccc(F)cc2)CC1	FGF22 binding 43.7
[O-][N+](=C(c1ccccc1)c1ccccc1)c1ccccc1	FGF22 binding 43
C[C@H](CO)N1C[C@H](C)[C@H](CN(C)Cc2ccncc2)Oc2ccc(NS(=O)(=O)c3ccccc3)cc2CC1=O	none (no result: PDI turbidity)
C[C@H]1CN([C@@H](C)CO)C(=O)Cc2cc(NC(=O)Nc3ccc(C(F)(F)F)cc3)ccc2O[C@@H]1CN(C)C(=O)Nc1cccc2ccccc12	none (no result: PDI turbidity, FN deposit inh)
CN(C)c1ccc(N=Cc2cccn2C)cc1	MLL AF4-AF9 inh 50.1, ARNT TACC3 PPI 60.2
COc1ccc(NC(=O)N(C)C[C@@H]2Oc3c(NS(=O)(=O)c4ccc(C)cc4)cccc3C(=O)N([C@@H](C)CO)C[C@H]2C)cc1	none (no result: PDI turbidity, FN deposit inh)
COc1ccc(C(CCNCc2ccc(N(C)C)cc2)c2ccccc2)cc1 (centres undefined)	MLL AF4-AF9 inh 50
CC(C)CC(NC(N)=O)C(=O)OCC(=O)Nc1ccc(SC(F)F)cc1 (centres undefined)	none (no result: FN deposit inh)

From PubChem
